# Measurements taken from article PMC8434796 (Glycobiology, 2021).
# Values joined by “and” are separate entries in the source; they are usually repeats but may differ in a detail not shown here. Equal entries are not always repeated.
# How the values were obtained:
# [1] = tested on: Drosophila mutEt15 (I1056F/M); details: Drosophila line with CRISPR/Cas9 point mutation I1056F/M; ref Douris et al. 2016; cited from earlier work
# Drosophila WT = details: wild-type Drosophila; ref Douris et al. 2016; cited from earlier work
# HAS2 = test: qPCR relative expression of HAS2 in NIH3T3 cells; assay type: cell-based, mouse
# Procedure, shortened: (§1)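 Total RNA isolated with TRI reagent; concentration and quality checked by spectrophotometry and electrophoresis. Target mRNA quantified by SYBR Green real-time qPCR and normalized to GAPDH mRNA. Values are mean ± SD of three technical replicates.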
# [2] = tested on: A2058 melanoma cells, MCF-7 and MDA-MB-361 breast, SKOV-3 ovarian and UT-SCC118 squamous carcinoma cells; details: incubation with 4MU; ref Kultti et al. 2009; cited from earlier work
# [3] = tested on: hyaluronan synthase activity; details: plasma membrane preparations containing hyaluronan synthase activity; ref Nakamura et al. 1997; cited from earlier work
# NIH3T3 cells [4] = test: Microscopic evaluation; assay type: cell-based, mouse; details: 10 μM, 3 days, HABP staining, vs DMSO control
# Procedure, shortened: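 NIH3T3 seeded at 2 × 10^4 cells/well; next day fresh medium with 10 μM test compound, 3 days. Fixed 10 min in 10% buffered formalin, avidin-biotin blocked, biotinylated HABP overnight at 4°C, then streptavidin-Alexa 488, Hoechst and phalloidin. Confocal 40× 5 × 5 mosaics; HA-positive area as % of total cell area. Three wells. Controls: 0.05% DMSO; hyaluronidase digest of untreated cells (1 mg/mL, 30 min, 37°C).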
# [5] = tested on: CCl4 induced liver fibrosis; details: CCl4 treated animals; ref Andreichenko et al. 2019; cited from earlier work
# Hyal2 = test: qPCR relative expression of Hyal2 in NIH3T3 cells; assay type: cell-based, mouse
# Procedure, shortened: as §1
# NIH3T3 cells [6] = test: Cell population doubling time; assay type: cell-based, mouse; details: 72 h; for Doubling time: control 21 h
# B16F10 cells = details: 30 μM, ref Nagy et al. 2019; cited from earlier work
# [7] = tested on: CCl4 induced liver fibrosis; test: CCl4-induced liver fibrosis in mice; assay type: in vivo; details: for Blood parameters, compound alone vs control group: mice treated by compound only, 600 mg/kg daily; for Hepatotoxicity of compound alone (AST/ALT): mice, daily dose of 600 mg/kg per os
# [8] = mice fed with 5% chow, averaged over 24 h; ref Kuipers et al. 2016; cited from earlier work
# HAS3 = test: qPCR relative expression of HAS3 in NIH3T3 cells; assay type: cell-based, mouse
# Procedure, shortened: as §1
# Hyal1 = test: qPCR relative expression of Hyal1 in NIH3T3 cells; assay type: cell-based, mouse
# Procedure, shortened: as §1
# endothelial cells = details: 0.6 μM, ref Nagy et al. 2010; cited from earlier work
# NIH3T3 cells [9] = test: Inhibition of hyaluronan secreted in NIH3T3 cell culture media; assay type: cell-based, mouse; details: for Effect on hyaluronan production (in words): NIH3T3 HA production assay; for IC50: Mus musculus, NIH3T3, 72 h, read-out: IC50 for inhibition of hyaluronan deposition in cell culture media
# NIH3T3 cells [10] = test: MTT cell viability assay; assay type: cell-based, mouse; details: proliferating NIH3T3 cells, 3 days incubation
# Procedure, shortened: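 Proliferating NIH3T3 fibroblasts exposed for 3 days to rising test compound concentrations. MTT (5 mg/mL in PBS, 10 μL per 100 μL medium) incubated 3 h at 37°C, 5% CO2. Plates centrifuged, medium removed, formazan dissolved in DMSO, absorbance read at 570 nm. n = 3.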
# zebrafish embryos = details: ref Park et al. 2019; cited from earlier work
# [11] = tested on: human pancreatic cancer cell (KP1-NL); details: fixed concentration 10 μM; ref Morohashi et al. 2006; cited from earlier work
compound,measurement,setting,value
O=C(NC(=O)c1c(F)cccc1F)Nc1cc(Cl)c(OC(F)(F)C(F)C(F)(F)F)cc1Cl (centres unmarked) [lufenuron],LC50 mutEt15,[1],16.659 µg/mL
same,LC50 WT,Drosophila WT,0.148 µg/mL
"Cc1cc(=O)oc2cc(O)ccc12 [Compound 4MU, 7-hydroxy-4-methylchromen-2-one]",IC50,"HAS2; Mus musculus, NIH3T3, read-out: IC50 for inhibition of HAS2 expression",~250 µM
same,Depletion of UDP-GlcUA levels,[2],38–95%
same,HA synthesis in cell-free assay (in words),[3],did not inhibit HA synthesis
same,Decrease of the percentage of HA-positive area,NIH3T3 cells [4],at least 3 times
same,Collagen deposition in the liver,[5],prevented collagen deposition
same,Hyal2 expression not affected at concentrations up to,Hyal2,> 1 mM
same,Doubling time,NIH3T3 cells [6]; 250 μM,38 h
same,Concentration from/over which doubling time increased,NIH3T3 cells [6],≥ 60 µM
same,HA production inhibition,B16F10 cells,50%
same,Plasma HA,"[7]; CCl4-treated mice, 600 mg/kg daily per os",reduced plasma HA to near the control levels
same,"Blood parameters, compound alone vs control group",[7],did not find any significant differences
same,Hepatotoxicity of compound alone (AST/ALT),[7],no hepatotoxicity
same,Effective plasma concentration,[8],0.89 ± 0.51 μg/mL and 5.1 ± 2.9 μM
same,Activated HAS3 expression at concentration over,HAS3,over 500 μM
same,IC50,"Hyal1; Mus musculus, NIH3T3, read-out: Upregulated Hyal1 expression with IC50",~250 µM
same,Reduction of hyaluronan secretion,endothelial cells,30%
C[C@@H]([C@H](N)C(=O)N[C@H](C(=O)O)[C@H]1O[C@@H](n2ccc(=O)[nH]c2=O)[C@H](O)[C@@H]1O)[C@H](O)c1ccc(O)cn1 [nikkomycin],Effect on hyaluronan production (in words),NIH3T3 cells [9],ineffective
"Cc1c2c(cc3c(-c4ccccc4)cc(=O)oc13)C(=O)CC1(CCCCC1)O2 [Compound VI, 10′-methyl-6′-phenyl-3′H-spiro[cyclohexane-1,2′-pyrano[3,2-g]chromene]-4′,8′-dione]",Did not affect cell viability at concentrations up to,NIH3T3 cells [10],> 1 mM
same,Not toxic in concentrations up to (MTT),NIH3T3 cells [10],> 0.5 mM
same,Effect on hyaluronan production (in words),NIH3T3 cells [9],completely abrogated inhibition of hyaluronan production
"CC(C)N1C(=O)N(c2ccccc2)CSC1=NC(C)(C)C [buprofezin, 2-(tert-butylimino)-5-phenyl-3-(propan-2-yl)-1,3,5-thiadiazinan-4-one]",LC50 mutEt15,[1],> 1000 µg/mL
same,LC50 WT,Drosophila WT,53.2 µg/mL
same,Not toxic in concentrations up to (MTT),NIH3T3 cells [10],> 1 mM
same,IC50,NIH3T3 cells [9],1.24 ± 0.87 µM
"CCOc1cc(C(C)(C)C)ccc1C1COC(c2c(F)cccc2F)=N1 (centres unmarked) [etoxazole, 4-(4-tert-butyl-2-ethoxyphenyl)-2-(2,6-difluorophenyl)-4,5-dihydro-1,3-oxazole]",Upregulation of HAS2 expression,"HAS2; NIH3T3 cells, 120 μM",~1.5 times
same,Suppression of HAS2 expression,"HAS2; NIH3T3 cells, doses higher than 120 μM",up to 80%
same,Level of Hyal2 (in words),Hyal2,not affected
same,Not toxic in concentrations up to (MTT),NIH3T3 cells [10],> 1 mM
same,Effect on cardiovascular development (in words),zebrafish embryos,inhibits cardiovascular development
same,αSMA level in liver homogenate (western blot),"[7]; CCl4-treated mice, 600 mg/kg daily per os, n = 5",significant reduction
same,Plasma HA,"[7]; CCl4-treated mice, 600 mg/kg daily per os, 600 mg/kg",reduced plasma HA to near the control levels
same,Plasma HA,"[7]; CCl4-treated mice, 600 mg/kg daily per os, listed as Etoxazole, 600 mg/kg",reduced HA production
same,"Blood parameters, compound alone vs control group",[7],did not find any significant differences
same,Hepatotoxicity of compound alone (AST/ALT),[7],no hepatotoxicity
same,Inhibited HAS3 expression at concentrations higher than,HAS3,higher than 250 μM
same,Hyal1 level (in words),"Hyal1; NIH3T3 cells, all tested concentrations",significantly dropped
same,IC50,NIH3T3 cells [9],4.21 ± 3.82 µM
"Cc1c2c(cc3c(-c4ccccc4)cc(=O)oc13)C(=O)CC1(CCNCC1)O2 [Compound VII, 10′-methyl-6′-phenyl-3′H-spiro[piperidine-4,2′-pyrano[3,2-g]chromene]-4′,8′-dione]",Decrease of the percentage of HA-positive area,NIH3T3 cells [4],at least 3 times
same,Concentration from/over which doubling time increased,NIH3T3 cells [6],over 10 μM
"CC(=O)c1cc2c(-c3ccccc3)cc(=O)oc2c(C)c1O [Compound V, 6-acetyl-7-hydroxy-8-methyl-4-phenyl-2H-chromen-2-one]",Toxicity at concentrations higher than (MTT),NIH3T3 cells [10],higher than 125 μM
same,Concentration from/over which doubling time increased,NIH3T3 cells [6],≥ 125 µM
"Cc1cc(=O)oc2c(C)c3c(cc12)C(=O)CC1(CCCCC1)O3 [Compound IX, 6′,10′-dimethyl-3′H-spiro[cyclohexane-1,2′-pyrano[3,2-g]chromene]-4′,8′-dione]",Did not affect cell viability at concentrations up to,NIH3T3 cells [10],> 1 mM
same,Not toxic in concentrations up to (MTT),NIH3T3 cells [10],> 0.5 mM
same,Doubling time,NIH3T3 cells [6]; all tested concentrations,16.5 h
same,Effect on hyaluronan production (in words),NIH3T3 cells [9],completely abrogated inhibition of hyaluronan production
O=C(NC(=O)c1c(F)cccc1F)Nc1ccc(Cl)cc1 [diflubenzuron],LC50 mutEt15,[1],> 5000 µg/mL
same,LC50 WT,Drosophila WT,0.322 µg/mL
"O=C(NC(=O)c1ccccc1Cl)Nc1ccc(OC(F)(F)F)cc1 [triflumuron, 2-chloro-N-[[4-(trifluoromethoxy)phenyl]carbamoyl] benzamide]",Not toxic in concentrations up to (MTT),NIH3T3 cells [10],> 1 mM
same,IC50,NIH3T3 cells [9],1.48 ± 1.44 µM
"COc1ccc2c(C)cc(=O)oc2c1 [II, 7-methoxy-4-methyl coumarin]",Inhibitory activity on HA production (in words),[11],inactive
"CCN(CC)Cc1cc2c(-c3ccccc3)cc(=O)oc2c(C)c1O [IV, 6-((diethylamino)methyl)-7-hydroxy-8-methyl-4-phenyl-2H-chromen-2-one]",Concentration from/over which doubling time increased,NIH3T3 cells [6],≥ 500 µM
"CC(=O)c1cc2c(C)cc(=O)oc2c(C)c1O [VIII, 6-acetyl-7-hydroxy-4,8-dimethyl-2H-chromen-2-one]",Decrease of the percentage of HA-positive area,NIH3T3 cells [4],at least 3 times
same,Toxicity at concentrations higher than (MTT),NIH3T3 cells [10],> 60 µM
same,Concentration from/over which doubling time increased,NIH3T3 cells [6],> 50 µM
